CRFBP-R2 agonist = agonists of human CRF-binding protein/CRF-R2 receptor complex; HEK293 CRF-R2/CRF-BP, calcium dye fluorescence (FLIPR); percent of saturating CRF peptide response; activation, % at 13.2 µM; hit rate 0.46% among 350,000; AID 588473;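 active means activation of at least 50%, plus an integration ratio under a set limit after plate pattern correction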;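 further: plate controls were neutral control wells without compound for no effect and CRF at EC100 for full effect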
TAAR1 ag = agonists of human TAAR1; Q96RJ0; CHO RD-HGA16 TAAR1, Fluo-8 calcium fluorescence; vehicle wells 0%, saturating PEA agonist 100%; activation, % at 3 µM; hit rate 0.99% among 360,000;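 active means activation above the mean activation of all test compounds in the run plus 3 SD, cut at about 38% in these data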
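Test system: RD-HGA16 (CHO) cells co-expressing Gα16 and hTAAR1; dosing: one-point dosing at 3 µM (nominal); timing: 17-24 h seeding, 75 min 37 °C dye, 30 min RT; signal: kinetic Fluo-8 calcium fluorescence; read-out basis: % activation relative to PEA EC100 response; controls: DMSO and PEA EC100; replicates: n 1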
CRFR2-BP antag = blocks CRF-induced signaling of the CRF-BP/CRF-R2 complex; HEK293 CRF-R2/CRF-BP, CRF-induced calcium fluorescence; hit rate 0.59% among 350,000; inhibition, % at 11.8 µM;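 active means inhibition of the ligand-induced calcium signal above about 50% at the single tested concentration, limit read from the data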
TMEM16A act = activators or potentiators of mouse TMEM16A chloride channel; Q8BHY3; HEK293 TMEM16A/YFP-H148Q/I152L, iodide quench fluorescence; stronger effect = lower value; B-score at 10 µM; hit rate 0.3% among 340,000; AID 623877;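 active means fluorescence-ratio B-score plate-corrected deviation score at least 3 library SD below zero, with starting fluorescence score within 5 deviations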;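 further: channel opened by trigger with iodide after compound preincubation; score built on the fluorescence ratio of max minus min over baseline; more negative score means more quench and so TMEM16A activation or potentiation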
TMEM16A inh = inhibitors of mouse TMEM16A calcium-activated chloride channel; hit rate 1.2% among 310,000; normalized B-score (activity score, 25-100; higher = stronger inhibition) at 10 µM; Q8BHY3; HEK293 TMEM16A/YFP iodide influx fluorescence, ionomycin; AID 588511;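 active means ratio plate-corrected score three or more library SD toward inhibition, starting fluorescence score within five deviations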;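 further: score derived from kinetic fluorescence span divided by baseline fluorescence per well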
TAAR1 antagonist = antagonists of human TAAR1; CHO RD-HGA16 TAAR1, Fluo-8 calcium fluorescence, antagonist; inhibition, % at 3 µM; hit rate 1.5% among 360,000;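 active means inhibition above a per-plate cutoff, the mean inhibition of test compounds on that plate plus 3 SD, cut at about 49% in these data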;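 further: 0% = DMSO plus EC80 beta-PEA response and 100% = DMSO alone without agonist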
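test system = CHO RD-HGA16 cells bearing hTAAR1 | replication = singlicate | controls = DMSO-only wells and EC80 β-PEA-stimulated wells | reagent = EC80 β-phenethylamine stimulus | read-out basis = percent inhibition of PEA-evoked calcium signal, max/basal emission ratio | schedule = seeding 17-24 h prior, 75-min 37 °C, 30-min RT dye loading | signal = kinetic Fluo-8 calcium fluorescence measurement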
TMEM16A reconf = reconfirmed blocker of mouse TMEM16A calcium-activated chloride channel; shares compounds with TMEM16A inh; HEK293 TMEM16A/YFP-H148Q, iodide quench fluorescence; ionomycin added to raise cell calcium; inhibition, % at 10 µM; hit rate 39% among 2,300;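 active means mean duplicate percent inhibition, scaled so buffer wells are 0 and the reference blocker 100, over three buffer SD above buffer mean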
HEK293 Ca mobil = calcium mobilization counter-screen hit for TMEM16A inhibitor series; AID 652231; calcium response (% of ionomycin), % at 10 µM; hit rate 2% among 2,300; shares compounds with TMEM16A inh; TMEM16A/YFP HEK293, Fluo4 calcium mobilization;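 active means duplicate-averaged calcium signal over 20% of the ionomycin maximum, relative to buffer baseline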;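 further: each well's signal is peak minus trough fluorescence divided by its pre-addition baseline; 0% = buffer wells and 100% = ionomycin wells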
YFP-HEK293 quench = counter-screen for TMEM16A inhibitors: effect in parental YFP-HEK293 cells; AID 652233; iodide YFP quench, ionomycin; 2,300 tested, under 10 active; YFP ratio F(max-min)/F0 at 10 µM; shares compounds with TMEM16A inh;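 active means yellow fluorescent protein signal ratio exceeding the buffer control mean by over 5 SD of those controls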;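 further: ratio is mean of duplicate wells from kinetic YFP trace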
ClC-1 rat inh = rat ClC-1 inhibition, TMEM16A specificity screen. shares compounds with TMEM16A inh. CHO ClC-1-YFP, iodide influx fluorescence quench; iodide control reads 0, buffer control 100. ratio percent, % at 10 µM. 2,300 tested, under 10 active;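 active means duplicate-mean ratio percent above the mean of iodide-only control wells, which defines zero, plus 5 of their SD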;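 further: higher percent means stronger block of ClC-1 iodide influx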
Target sequence (P35524 whole entry, looked up): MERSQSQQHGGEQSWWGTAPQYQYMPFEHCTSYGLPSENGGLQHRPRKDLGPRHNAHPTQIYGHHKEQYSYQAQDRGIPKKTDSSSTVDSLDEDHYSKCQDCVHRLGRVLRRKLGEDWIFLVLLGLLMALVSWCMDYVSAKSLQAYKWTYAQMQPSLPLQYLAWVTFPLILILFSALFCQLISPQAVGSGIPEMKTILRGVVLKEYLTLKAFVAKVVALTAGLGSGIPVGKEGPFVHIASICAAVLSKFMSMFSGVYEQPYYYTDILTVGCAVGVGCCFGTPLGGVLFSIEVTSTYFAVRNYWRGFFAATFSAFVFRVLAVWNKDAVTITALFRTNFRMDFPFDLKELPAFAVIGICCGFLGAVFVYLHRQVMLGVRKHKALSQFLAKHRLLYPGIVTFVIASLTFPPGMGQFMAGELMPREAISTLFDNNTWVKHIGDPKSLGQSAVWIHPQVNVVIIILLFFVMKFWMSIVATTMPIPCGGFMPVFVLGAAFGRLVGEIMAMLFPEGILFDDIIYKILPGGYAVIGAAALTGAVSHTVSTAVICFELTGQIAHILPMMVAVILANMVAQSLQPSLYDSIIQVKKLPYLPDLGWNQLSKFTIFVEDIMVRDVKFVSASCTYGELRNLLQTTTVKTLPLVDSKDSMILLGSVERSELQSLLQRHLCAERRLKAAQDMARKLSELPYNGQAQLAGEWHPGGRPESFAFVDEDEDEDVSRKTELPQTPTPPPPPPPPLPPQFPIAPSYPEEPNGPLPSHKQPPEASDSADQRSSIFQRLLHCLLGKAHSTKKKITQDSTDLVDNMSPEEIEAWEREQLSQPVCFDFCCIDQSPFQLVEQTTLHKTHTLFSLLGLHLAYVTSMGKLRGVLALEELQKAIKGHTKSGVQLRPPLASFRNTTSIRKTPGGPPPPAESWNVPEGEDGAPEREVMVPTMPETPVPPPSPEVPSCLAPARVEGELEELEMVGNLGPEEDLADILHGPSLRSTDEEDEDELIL
Numbers without * were called inactive; i = inactive; . = no result shown. Only some compounds are listed: those with a hit (about 3.9% of all), similar ones and a draw of the others.

SMILES	CRFBP-R2 agonist	TAAR1 ag	CRFR2-BP antag	TMEM16A act	TMEM16A inh	TAAR1 antagonist	TMEM16A reconf	HEK293 Ca mobil	YFP-HEK293 quench	ClC-1 rat inh
CC(C)OC(=O)C1C2C=CC3(CN(Cc4cccs4)C(=O)C13)O2 (stereo not given)	3.3	7.3	10.7	i	100*	-4.4	i	i	-0.983	-14.0
CCOc1ccc(CNC(=S)Nc2ccccc2)cc1Cl	-1.7	4.6	23.1	i	i	10.9	.	.	.	.
CCOC(=O)c1sc(NC(=S)NC(=O)c2ccc(OC)cc2)nc1C	2.2	-0.2	7.7	i	i	3.3	.	.	.	.
COC(=O)C1CCN(S(=O)(=O)c2ccc(OC)cc2)CC1	-0.2	0.4	9.9	i	100*	6.8	i	i	-1.18	-10.0
N#C/C(=N\Nc1cccc(C(F)(F)F)c1)C(=O)c1ccsc1	34.6	1.9	44.3	i	25*	-25.4	37.5%*	i	-1.08	-19.0
O=C(c1ccc(CNS(=O)(=O)c2ccccc2)cc1)N1CCN(Cc2ccccc2)CC1	-1.2	5.8	7.2	i	25*	0.1	i	i	-0.963	-9.0
O=C(Cn1cnc2ccc(Cl)cc2c1=O)NC1CCS(=O)(=O)C1 (stereo not given)	2.2	0.0	-3.0	i	.	4.3	.	.	.	.
c1ccc2c(CCc3ccncc3)cccc2c1	-2.6	-1.2	-2.0	i	.	-2.0	.	.	.	.
CCc1ccc(C(=O)C(C)OC(=O)c2cccc(S(=O)(=O)N3CCOCC3)c2)cc1 (stereo not given)	-0.1	5.7	6.0	i	i	8.6	.	.	.	.
CCC(=O)c1ccc(OCC(=O)OCC(=O)N2c3ccccc3CC2C)cc1 (stereo not given)	-0.6	13.4	-0.2	i	i	24.5	.	.	.	.
COc1ccc(-c2nc3cnccn3c2NCc2ccccc2)cc1SC1CCCCC1	1.1	.	-12.3	i	25*	.	i	i	-1.26	-3.5
Cc1ccc(C)c(OCCC(=O)NNC(=O)c2ccccc2F)c1	0.2	2.5	2.2	i	i	-18.3	.	.	.	.
O=C(Nc1nc(=S)ss1)c1c(F)cccc1F	-1.7	9.8	2.6	i	i	-9.7	.	.	.	.
CC(=O)c1cccc(N=c2scc(-c3ccc(S(=O)(=O)N4CCOCC4)cc3)n2CCO)c1	1.4	17.8	-9.0	i	25*	35.6	37.5%*	i	-1.04	-18.5
COc1ccc(Cn2c(CCC(=O)Nc3ccc(CC#N)cc3)nc3cccnc32)cc1	-3.4	7.0	6.6	i	25*	-7.3	i	i	-1.07	-6.0
CC(Oc1cccc(Cl)c1)C(=O)Nc1ccc(N2CCOCC2)cc1N1CCOCC1 (stereo not given)	-1.8	10.4	-20.3	i	25*	-55.5	i	i	-1.01	-8.0
CCOc1ccccc1NC(=O)c1ccc(NC(=O)C2CCCO2)cc1 (stereo not given)	-1.8	3.0	2.5	i	i	-12.8	.	.	.	.
CN(Cc1ccc(F)cc1)C(=O)c1cccc(S(=O)(=O)N2CCN(c3ccc(F)cc3)CC2)c1	-0.3	2.6	16.0	i	25*	42.6	i	i	-1.4	-9.0
Cc1ccccc1CS(=O)(=O)c1cn(CC(=O)N2CCOCC2)c2ccccc12	-1.2	3.9	-7.6	i	i	15.4	.	.	.	.
CC(OC(=O)c1ccc(NC(=O)CC#N)cc1)C(=O)Nc1nc(-c2ccccc2)cs1 (stereo not given)	3.3	5.0	-25.1	i	100*	36.4	22.0%*	i	-0.803	-4.5
COc1ccc(CCNc2cc(N3CCN(C(=O)c4ccccc4F)CC3)ccc2[N+](=O)[O-])cc1OC	0.8	18.8	3.5	i	25*	31.9	42.5%*	i	-0.846	-18.5
C#Cc1cccc(Nc2nc(NC(C)C)nc3ccsc23)c1	.	2.3	.	.	.	35.1	.	.	.	.
Cc1ccccc1-c1cc(C(=O)Nc2sc(C(=O)OC(C)C)c(C)c2C#N)c2ccccc2n1	40.2	15.9	47.3	i	25*	24.9	67.5%*	i	-1.17	-20.5
Cc1cc(Cl)ccc1C(=O)C1CCCN(C(=O)CN2CCOC2=O)C1 (stereo not given)	-0.8	2.1	-4.0	i	i	-8.1	.	.	.	.
COc1ccc(Cl)cc1NC(=O)CSc1nnc(Cc2ccc(C)cc2)c(=O)[nH]1	-1.6	1.1	32.2	i	25*	-19.3	i	i	-0.944	-17.0
SMILES	CRFBP-R2 agonist	TAAR1 ag	CRFR2-BP antag	TMEM16A act	TMEM16A inh	TAAR1 antagonist	TMEM16A reconf	HEK293 Ca mobil	YFP-HEK293 quench	ClC-1 rat inh
c1ccc(-c2ccc(-c3nc(-c4ccccn4)no3)cc2)cc1	5.0	3.0	-11.7	i	25*	-8.5	i	i	-1.06	-0.5
CC(C)CCN(C(=S)Nc1cccc(C(F)(F)F)c1)C(C)c1ccccn1 (stereo not given)	-1.1	-0.7	1.1	i	25*	1.3	i	i	-0.909	-2.5
COc1ccccc1CNc1ncnc2sccc12	0.0	1.8	-7.0	i	25*	10.2	i	i	-0.886	-15.0
Cc1nc2ccccc2n1CC(O)COc1ccccc1Cl (stereo not given)	-0.3	10.5	5.5	i	25*	14.9	i	i	-0.993	-13.0
COc1ccc(CN(C(=O)c2snc(C(N)=O)c2N)C(C)C(=O)NCc2ccc(F)cc2)cc1 (stereo not given)	-3.7	14.3	-7.6	i	i	19.5	.	.	.	.
CCc1ccc([C@@H]2CC=C(C(=O)O)[C@H](c3ccc(F)cc3)N2S(=O)(=O)c2ccc(C)cc2)cc1	10.7	9.1	15.4	i	100*	32.9	i	i	-1.04	-12.0
Cc1cc(C)n2nc(CNS(=O)(=O)c3ccc(CC(C)C)cc3)nc2n1	0.5	7.4	12.1	i	i	-17.9	.	.	.	.
CCN(c1ccccc1)S(=O)(=O)c1ccc(OC)c(NC(=O)CN2C(=O)NC(C)(C)C2=O)c1	-2.1	0.0	0.3	i	.	5.0	.	.	.	.
Cc1cc(C)n(CC(=O)c2ccccc2)c(=O)c1C#N	-0.8	7.0	-0.9	i	100*	13.4	i	i	-0.895	-7.5
Cc1noc(C)c1C(=O)Nc1sc(C)c(-c2ccccc2)c1C#N	2.4	9.8	-51.6	i	25*	0.0	46.5%*	i	-1.2	-7.5
CCC1(CC)NC(=O)N(CC(=O)OC(C)C(=O)Nc2ccc(NC(C)=O)cc2)C1=O (stereo not given)	0.0	-0.3	-1.3	i	i	-16.9	.	.	.	.

From PubChem BioAssay
